# Results: publication PMC3758425 (Biochemistry, 2013)
# pKd: −log10 of the molar value. “Also recorded” adds a separate entry of the source.
# Key:
# [1] = non-acetylated form; ref [28]; cited from earlier work
# [2] = tested on: apo-CaM; settings: non-acetylated α-syn; ref [28], [29]; cited from earlier work
# [3] = ref [36]; cited from earlier work
# [4] = target: holo-CaM (Ca-bound human calmodulin) (Homo sapiens, UniProt P0DP23); assay: NMR titration; settings: compared with literature membrane binding, [55], [56]
# In short: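 Human CaM was expressed in E. coli and purified, ¹⁵N-labelled, holo form, held constant at 100 μM. It was titrated with N-acetylated α-syn, as the 1–19 peptide or the full-length protein, in 50 mM MES, 100 mM NaCl, 3 mM CaCl₂, pH 6.4, 5% D₂O. Amide shifts were read by ¹⁵N HSQC at 800 MHz, 310 K. Ten amides were scaled to one reference residue and fitted globally to a two-state 1:1 model.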
# [5] = target: CaM; settings: non-acetylated α-syn, cited from earlier work
substance,measurement,setting,value
α-syn: Full-length non-acetylated α-syn expressed in E. coli,competition of CaM with membrane for α-syn binding,[1],CaM can compete with the membrane for α-syn binding
same,interaction with apo-CaM in earlier studies,[2],There is disagreement whether apo-CaM can interact with α-syn; also recorded: one report seeing interaction only in the presence of calcium-bound (holo-) CaM whereas the other observed little difference between the two forms
same,"affinity for negatively charged membranes, effect of N-terminal acetylation",[3],N-terminal acetylation increases its affinity for negatively charged membranes
same,binding constant to holo-CaM relative to membranes containing anionic lipids,[4],comparable
same,binding affinity (two earlier studies),"[5]; ref [28], [29]",submicromolar range
same,pKd,"[5]; read-out: dissociation constant (later study), ref [30]",~5.00
